# Test results reported in ChEMBL document CHEMBL1139553, “Synthesis of dehydroalanine fragments as thiostrepton side chain mimetics” (Bioorg Med Chem Lett, 2005).
# Experiments:
# Ribosome [1] = experiment: Inhibition of bacterial translation by blocking the function of the ribosomal GTPase center at 0.17 uM concentration; format: subcellular; details: Escherichia coli
# Procedure, shortened: (§1)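 Translation inhibition was tested at a single compound concentration, since limited solubility ruled out dose-response data at higher concentrations. Percent inhibition is the mean of three replicate experiments per compound (±10%).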
# Ribosome [2] = experiment: Inhibition of bacterial translation by blocking the function of the ribosomal GTPase center at 400 uM concentration; format: subcellular; details: Escherichia coli; procedure, shortened: as §1
# Ribosome [3] = experiment: Inhibition of bacterial translation by blocking the function of the ribosomal GTPase center at 150 uM concentration; format: subcellular; details: Escherichia coli; procedure, shortened: as §1
# Ribosome [4] = experiment: Inhibition of bacterial translation by blocking the function of the ribosomal GTPase center at 15 uM concentration; format: subcellular; details: Escherichia coli; procedure, shortened: as §1
# Ribosome [5] = experiment: Inhibition of bacterial translation by blocking the function of the ribosomal GTPase center; format: subcellular, Escherichia coli
inhibition (Ribosome [2]),SMILES,other results
30%,C=C(NC(=O)c1csc(-c2cccnc2)n1)C(=O)N[C@@H](COC(C)(C)C)C(=O)OC,
30%,C=C(NC(=O)c1cnccn1)C(=O)NC(=C)C(=O)OC,
20%,C=C(NC(=O)c1csc(-c2cccnc2)n1)C(=O)N1CCC[C@H]1C(=O)OC,

# Second part, the compound before the results:
SMILES,inhibition (Ribosome [2]),other results
C=C(NC(=O)C(=C)NC(=O)c1csc(C2=N[C@@H]3c4csc(n4)[C@H]4NC(=O)c5csc(n5)[C@H]([C@](C)(O)[C@@H](C)O)NC(=O)[C@H]5CSC(=N5)/C(=C/C)NC(=O)[C@H]([C@@H](C)O)NC(=O)c5csc(n5)[C@]3(CC2)NC(=O)[C@H](C)NC(=O)C(=C)NC(=O)[C@H](C)NC(=O)[C@H]([C@@H](C)CC)N[C@@H]2C=Cc3c([C@H](C)O)cc(nc3[C@H]2O)C(=O)O[C@@H]4C)n1)C(N)=O,,inhibition (Ribosome [1]): 50%
C=C(NC(=O)c1ccccn1)C(=O)N1CCC[C@H]1C(=O)OC,4%,
C=C(NC(=O)c1csc(-c2ccncc2)n1)C(=O)N[C@@H](COC(C)(C)C)C(=O)OC,,inhibition (Ribosome [3]): 5%
C=C(NC(=O)c1csc(-c2cccnc2)n1)C(=O)N[C@@H](Cc1c[nH]c2ccccc12)C(=O)OC,,inhibition (Ribosome [4]): 20%
C=C(NC(=O)c1cnccn1)C(=O)N[C@@H](Cc1cn(C(=O)OC(C)(C)C)c2ccccc12)C(=O)OC,,inhibition (Ribosome [3]): 10%
C=C(NC(=O)c1csc(-c2cccnc2)n1)C(=O)N[C@@H](Cc1cn(C(=O)OC(C)(C)C)c2ccccc12)C(=O)OC,,IC50 (Ribosome [5]): 40 µM
C=C(NC(=O)c1cnccn1)C(=O)N[C@@H](COC(C)(C)C)C(=O)OC,15%,
C=C(NC(=O)c1ccccn1)C(=O)N[C@@H](COC(C)(C)C)C(=O)OC,40%,
C=C(NC(=O)c1cnccn1)C(=O)N1CCC[C@H]1C(=O)OC,25%,
C=C(NC(=O)c1ccccn1)C(=O)N[C@@H](Cc1cn(C(=O)OC(C)(C)C)c2ccccc12)C(=O)OC,,inhibition (Ribosome [3]): 20%
